Reference: ChEMBL document CHEMBL1156264, “Synthesis and structure-activity relationships of dimeric peptide antagonists of the human immunoglobulin G-human neonatal Fc receptor (IgG-FcRn) interaction” (J Med Chem, 2010)
One block for each compound: values may come before it. Activity calls are given as the source filed them. No cut-off for these calls is given here. Numbered stars: 1 amine (or outer) side, 2 acyl side, 3 side chain; on linkers, the order of the positions; unused ones are H or OH. Bridge positions count the residues as written; N and C are the ends. Square brackets hold non-standard residues; d marks the D form. Peptide text beside a SMILES is read from it. I, II: the chains in the order shown. Phe(4-guanidino) = N=C(N)Nc1ccc(C[C@H](N)C(=O)O)cc1; X1 = O=C(C(=O)[*:2])[C@H](Cc1ccc(O)cc1)N[*:1]; NHCH2CH2N(Me)CH2CO = CN(CCN[*:1])CC(=O)[*:2]; NMeL = CN[C@@H](CC(C)C)C(=O)O; Pen = CC(C)(S)[C@H](N)C(=O)O; Suc = O=C(CCC(=O)[*:2])[*:1]; Sar = CNCC(=O)O

What was measured:
[1] = molecular target: T1, IgG receptor FcRn large subunit p51 (Homo sapiens, UniProt P55899); assay: Ratio of RF-Pen-TG-4GuPhe-G-Sar-NMeLeu-YPC IC50 to compound IC50 for soluble human FcRn
Mus musculus [2] = assay: Increase in human IgG catabolism in endogenous FcRn/beta2m gene knockout TG32B transgenic mouse harboring human FcRn at 1 mg/kg, iv QD for 4 consecutive days measured after 24 hrs by ELISA; assay type: functional, organism-based; parameters: dose 1 mg/kg
In short: (§1)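 TG32B mice (muFcRn−/−, muβ2m−/−, huFcRn+/+, huβ2m+/+), 4 per group, got 500 mg/kg hIgG (pooled subtypes) iv at 0 h. Peptide or vehicle (20 mM sodium acetate, pH 5) was given iv at 24, 48, 72 and 96 h. Blood was taken before each injection and at 30, 120 and 168 h. Serum hIgG was measured by ELISA: goat anti-hIgG(Fab) capture, goat anti-hIgG(Fc)-HRP detection.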

[3] = molecular target: T1, IgG receptor FcRn large subunit p51; assay: Ratio of RF-Pen-NMeAla-GHF-X-NMeLeu-YPC IC50 to compound IC50 for soluble human FcRn
[4] = molecular target: T1, IgG receptor FcRn large subunit p51; assay: Inhibition of IgG binding to soluble human FcRn after 2 hrs by competition ELISA
Mus musculus [5] = assay: Increase in human IgG catabolism in endogenous FcRn/beta2m gene knockout TG32B transgenic mouse harboring human FcRn at 5 mg/kg, iv QD for 4 consecutive days measured after 24 hrs by ELISA; assay type: functional, organism-based; parameters: dose 5 mg/kg; in short: as §1
[6] = molecular target: T1, IgG receptor FcRn large subunit p51; assay: Ratio of RF-Pen-TGHFG-Sar-NMeLeu-YPC IC50 to compound IC50 for soluble human FcRn
Mus musculus [7] = assay: Increase in human IgG catabolism in endogenous FcRn/beta2m gene knockout TG32B transgenic mouse harboring human FcRn at 2.5 mg/kg, iv QD for 4 consecutive days measured after 24 hrs by ELISA; assay type: functional, organism-based; parameters: dose 2.5 mg/kg; in short: as §1
Mus musculus [8] = assay: Increase in human IgG catabolism in iv dosed endogenous FcRn/beta2m gene knockout TG32B transgenic mouse harboring human FcRn administered QD for 4 consecutive days measured after 24 hrs by ELISA; assay type: functional, organism-based; in short: as §1
[9] = molecular target: T1, IgG receptor FcRn large subunit p51; assay: Ratio of RFCTGHFGGLYPC IC50 to compound IC50 for soluble human FcRn
[10] = molecular target: T1, IgG receptor FcRn large subunit p51; assay: Ratio of RF-Pen-TGHF-valerolactam-NMeLeu-YPC IC50 to compound IC50 for soluble human FcRn

T1 sequence (P55899 whole entry): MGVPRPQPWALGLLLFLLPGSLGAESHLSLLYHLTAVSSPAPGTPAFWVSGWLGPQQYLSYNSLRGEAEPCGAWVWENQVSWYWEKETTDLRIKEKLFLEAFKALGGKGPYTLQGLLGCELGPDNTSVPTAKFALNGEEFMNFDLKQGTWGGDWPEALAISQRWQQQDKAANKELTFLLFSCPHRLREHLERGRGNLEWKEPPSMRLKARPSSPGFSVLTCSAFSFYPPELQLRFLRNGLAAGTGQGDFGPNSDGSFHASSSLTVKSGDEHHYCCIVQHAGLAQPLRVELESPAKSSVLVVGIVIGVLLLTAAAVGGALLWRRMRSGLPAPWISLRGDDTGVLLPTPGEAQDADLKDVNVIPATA

Ratio IC50 [1]: 50
SMILES: CC(C)C[C@H]1C(=O)N[C@@H](Cc2ccc(O)cc2)C(=O)C(=O)N2CCC[C@H]2C(=O)N[C@H](C(N)=O)CSSC(C)(C)[C@H](NC(=O)[C@H](Cc2ccccc2)NC(=O)[C@H](CCCNC(=N)N)NC(=O)CCC(=O)N[C@@H](CCCNC(=N)N)C(=O)N[C@@H](Cc2ccccc2)C(=O)N[C@@H]2C(=O)N[C@@H]([C@@H](C)O)C(=O)NCC(=O)N[C@@H](Cc3ccc(NC(=N)N)cc3)C(=O)NCC(=O)N(C)CC(=O)N(C)[C@@H](CC(C)C)C(=O)N[C@@H](Cc3ccc(O)cc3)C(=O)C(=O)N3CCC[C@H]3C(=O)N[C@H](C(N)=O)CSSC2(C)C)C(=O)N[C@@H]([C@@H](C)O)C(=O)NCC(=O)N[C@@H](Cc2ccc(NC(=N)N)cc2)C(=O)NCC(=O)N(C)CC(=O)N1C (I: RF[Pen]TG[Phe(4-guanidino)]G[Sar][NMeL][X1]PC-NH2 / II: RF[Pen]TG[Phe(4-guanidino)]G[Sar][NMeL][X1]PC-NH2; disulfide I:3-I:12, II:3-II:12; linker I:N-II:N via Suc)
Activity (Mus musculus [2]): Active

IC50 [4]: 50 nM
SMILES: CC(C)C[C@H]1C(=O)N[C@@H](Cc2ccc(O)cc2)C(=O)C(=O)N2CCC[C@H]2C(=O)N[C@H](C(N)=O)CCCCNC(=O)C[C@H](NC(=O)[C@H](Cc2ccccc2)NC(=O)[C@H](CCCNC(=N)N)NC(=O)CCC(=O)NCCN(C)CC(=O)N[C@@H](CCCNC(=N)N)C(=O)N[C@@H](Cc2ccccc2)C(=O)N[C@H]2CC(=O)NCCCC[C@@H](C(N)=O)NC(=O)[C@@H]3CCCN3C(=O)C(=O)[C@H](Cc3ccc(O)cc3)NC(=O)[C@H](CC(C)C)N(C)C(=O)CN(C)C(=O)CNC(=O)[C@H](Cc3ccccc3)NC(=O)[C@H](Cc3c[nH]cn3)NC(=O)CNC(=O)[C@H]([C@@H](C)O)NC2=O)C(=O)N[C@@H]([C@@H](C)O)C(=O)NCC(=O)N[C@@H](Cc2c[nH]cn2)C(=O)N[C@@H](Cc2ccccc2)C(=O)NCC(=O)N(C)CC(=O)N1C (I: [NHCH2CH2N(Me)CH2CO]RFDTGHFG[Sar][NMeL][X1]PK-NH2 / II: RFDTGHFG[Sar][NMeL][X1]PK-NH2; lactam I:4-I:14, II:3-II:13; linker I:N-II:N via Suc)
Activity (Mus musculus [5]): Active

Ratio IC50 [9]: 12
SMILES: CC(C)C[C@@H]1NC(=O)CNC(=O)CNC(=O)[C@H](Cc2ccccc2)NC(=O)[C@H](Cc2c[nH]cn2)NC(=O)CNC(=O)[C@H]([C@@H](C)O)NC(=O)[C@@H](NC(=O)[C@H](Cc2ccccc2)NC(=O)[C@H](CCCNC(=N)N)NC(=O)CCC(=O)NCCN(C)CC(=O)N[C@@H](CCCNC(=N)N)C(=O)N[C@@H](Cc2ccccc2)C(=O)N[C@H]2CSSC[C@@H](C(N)=O)NC(=O)[C@@H]3CCCN3C(=O)C(=O)[C@H](Cc3ccc(O)cc3)NC(=O)[C@H](CC(C)C)NC(=O)CNC(=O)CNC(=O)[C@H](Cc3ccccc3)NC(=O)[C@H](Cc3c[nH]cn3)NC(=O)CNC(=O)[C@H]([C@@H](C)O)NC2=O)CSSC[C@@H](C(N)=O)NC(=O)[C@@H]2CCCN2C(=O)C(=O)[C@H](Cc2ccc(O)cc2)NC1=O

The next lines start with the compound.

SMILES: CC(C)C[C@H]1C(=O)N[C@@H](Cc2ccc(O)cc2)C(=O)C(=O)N2CCC[C@H]2C(=O)N[C@H](C(N)=O)CSSC(C)(C)[C@H](NC(=O)[C@H](Cc2ccccc2)NC(=O)[C@H](CCCNC(=N)N)NC(=O)CCC(=O)NCCN(C)CC(=O)N[C@@H](CCCNC(=N)N)C(=O)N[C@@H](Cc2ccccc2)C(=O)N[C@@H]2C(=O)N(C)[C@@H](C)C(=O)NCC(=O)N[C@@H](Cc3c[nH]cn3)C(=O)N[C@@H](Cc3ccccc3)C(=O)N[C@H]3CCCN(CC(=O)N(C)[C@@H](CC(C)C)C(=O)N[C@@H](Cc4ccc(O)cc4)C(=O)C(=O)N4CCC[C@H]4C(=O)N[C@H](C(N)=O)CSSC2(C)C)C3=O)C(=O)N(C)[C@@H](C)C(=O)NCC(=O)N[C@@H](Cc2c[nH]cn2)C(=O)N[C@@H](Cc2ccccc2)C(=O)N[C@H]2CCCN(CC(=O)N1C)C2=O
Ratio IC50 [3]: 61
Activity (Mus musculus [2]): Active
IC50 [4]: 18 nM

SMILES: CC(C)C[C@H]1C(=O)N[C@@H](Cc2ccc(O)cc2)C(=O)C(=O)N2CCC[C@H]2C(=O)N[C@H](C(N)=O)CSSC(C)(C)[C@H](NC(=O)[C@H](Cc2ccccc2)NC(=O)[C@H](CCCNC(=N)N)NC(=O)CCC(=O)N[C@@H](CCCNC(=N)N)C(=O)N[C@@H](Cc2ccccc2)C(=O)N[C@@H]2C(=O)N[C@@H]([C@@H](C)O)C(=O)NCC(=O)N[C@@H](Cc3c[nH]cn3)C(=O)N[C@@H](Cc3ccccc3)C(=O)NCC(=O)N(C)CC(=O)N(C)[C@@H](CC(C)C)C(=O)N[C@@H](Cc3ccc(O)cc3)C(=O)C(=O)N3CCC[C@H]3C(=O)N[C@H](C(N)=O)CSSC2(C)C)C(=O)N[C@@H]([C@@H](C)O)C(=O)NCC(=O)N[C@@H](Cc2c[nH]cn2)C(=O)N[C@@H](Cc2ccccc2)C(=O)NCC(=O)N(C)CC(=O)N1C
Ratio IC50 [6]: 220
Activity (Mus musculus [7]): Active
Activity (Mus musculus [5]): Active
Activity (Mus musculus [2]): Active
Activity (Mus musculus [8]): Active

SMILES: CC(C)C[C@H]1C(=O)N[C@@H](Cc2ccc(O)cc2)C(=O)C(=O)N2CCC[C@H]2C(=O)N[C@H](C(N)=O)CSSC(C)(C)[C@H](NC(=O)[C@H](Cc2ccccc2)NC(=O)[C@H](CCCNC(=N)N)NC(=O)CN(C)CCNC(=O)CCC(=O)N[C@@H](CCCNC(=N)N)C(=O)N[C@@H](Cc2ccccc2)C(=O)N[C@@H]2C(=O)N[C@@H]([C@@H](C)O)C(=O)NCC(=O)N[C@@H](Cc3c[nH]cn3)C(=O)N[C@@H](Cc3ccccc3)C(=O)NCC(=O)N(C)CC(=O)N(C)[C@@H](CC(C)C)C(=O)N[C@H](Cc3ccc(O)cc3)C(=O)C(=O)N3CCC[C@H]3C(=O)N[C@H](C(N)=O)CSSC2(C)C)C(=O)N[C@@H]([C@@H](C)O)C(=O)NCC(=O)N[C@@H](Cc2c[nH]cn2)C(=O)N[C@@H](Cc2ccccc2)C(=O)NCC(=O)N(C)CC(=O)N1C
Ratio IC50 [6]: 200
Activity (Mus musculus [7]): Active
IC50 [4]: 2.6 nM

SMILES: CC(C)C[C@H]1C(=O)N[C@@H](Cc2ccc(O)cc2)C(=O)C(=O)N2CCC[C@H]2C(=O)N[C@H](C(N)=O)CSSC(C)(C)[C@H](NC(=O)[C@H](Cc2ccccc2)NC(=O)[C@H](CCCNC(=N)N)NC(=O)CCC(=O)NCCN(C)CC(=O)N[C@@H](CCCNC(=N)N)C(=O)N[C@@H](Cc2ccccc2)C(=O)N[C@@H]2C(=O)N[C@@H]([C@@H](C)O)C(=O)NCC(=O)N[C@@H](Cc3c[nH]cn3)C(=O)N[C@@H](Cc3ccccc3)C(=O)N[C@H]3CCCN(CC(=O)N(C)[C@@H](CC(C)C)C(=O)N[C@@H](Cc4ccc(O)cc4)C(=O)C(=O)N4CCC[C@H]4C(=O)N[C@H](C(N)=O)CSSC2(C)C)C3=O)C(=O)N[C@@H]([C@@H](C)O)C(=O)NCC(=O)N[C@@H](Cc2c[nH]cn2)C(=O)N[C@@H](Cc2ccccc2)C(=O)N[C@H]2CCCN(CC(=O)N1C)C2=O
Ratio IC50 [10]: 110
Activity (Mus musculus [8]): Active
